Screens deposited in PubChem BioAssay by The Scripps Research Institute Molecular Screening Center.
NR2E3 ag-1 – NR2E3 (human) agonism; Q9Y5X4; GST-NR2E3/biotin-RetCOR TR-FRET, 1536-well; inhibition of corepressor binding, % at 4.78 µM; hit rate 0.12% among 320,000; AID 2300;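 active = percent inhibition above the cutoff of mean plus 3 SD of all tested compounds, set per screening campaign, cut at about 20% in these data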
Target sequence (Q9Y5X4 whole entry, looked up): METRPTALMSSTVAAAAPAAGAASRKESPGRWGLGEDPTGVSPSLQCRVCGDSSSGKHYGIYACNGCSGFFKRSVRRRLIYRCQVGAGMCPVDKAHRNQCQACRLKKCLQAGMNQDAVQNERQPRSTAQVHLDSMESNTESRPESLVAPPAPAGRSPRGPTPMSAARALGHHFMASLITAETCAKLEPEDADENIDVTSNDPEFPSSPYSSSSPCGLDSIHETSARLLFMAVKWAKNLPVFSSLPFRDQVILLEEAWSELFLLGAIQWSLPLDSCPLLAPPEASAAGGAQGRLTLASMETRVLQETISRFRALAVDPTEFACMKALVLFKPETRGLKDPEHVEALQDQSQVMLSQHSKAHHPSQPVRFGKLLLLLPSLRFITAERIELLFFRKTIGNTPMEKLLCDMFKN
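system = GST-tagged NR2E3 plus biotinylated RetCOR corepressor | input = 1.35 nM GST-NR2E3 | also added = 7 nM biotin-RetCOR | schedule = 5 h incubation at 4 °C | measured by = TR-FRET with europium anti-GST and streptavidin-D2, 340 nm excitation | read-out = percent loss of FRET ratio relative to control wells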
GalR3 antag – human GalR3 antagonism | HEK293 GalR3-CNG cAMP membrane potential fluorescence; galR3 body fused to GalR1 C-terminus | inhibition, % at 3 µM | hit rate 0.44% among 360,000 | AID 651719;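 active = inhibition above the screen-wide average plus 3 SD, cut at about 13% in these data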;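 note: forskolin and galanin both at EC90 stimulate the cells; cAMP rise reported by CNG channel membrane potential dye signal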
Target sequence (O60755 1-299 limits assumed): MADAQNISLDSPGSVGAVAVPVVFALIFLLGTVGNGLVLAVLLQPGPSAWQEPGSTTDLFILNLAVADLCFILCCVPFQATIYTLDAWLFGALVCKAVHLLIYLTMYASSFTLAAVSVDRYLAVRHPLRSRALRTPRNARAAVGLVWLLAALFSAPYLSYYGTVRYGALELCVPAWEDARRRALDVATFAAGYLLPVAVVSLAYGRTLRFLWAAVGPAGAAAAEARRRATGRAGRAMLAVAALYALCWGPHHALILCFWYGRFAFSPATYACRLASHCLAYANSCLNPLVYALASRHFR
NR2E3 ag-2 – agonists of human NR2E3 nuclear receptor | hit rate 0.35% among 360,000 | inhibition of corepressor binding, % at 3.98 µM | Q9Y5X4 | CHO-S Gal4-NCOR/VP16-NR2E3 two-hybrid, luciferase;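 active = inhibition above the mean of all tested compounds plus 3 SD, cut at about 70% in these data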;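 note: higher means lower luciferase signal from less NR2E3 corepressor binding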
SMARCA2 activ – activators of SMARCA2 function | MG213 cells, MMTV-luciferase reporter, dexamethasone, overnight | activation, % at 9.1 µM | hit rate 1% among 370,000 | AID 652017; in the data active = activation above about 7.8%
COUP-TFII inh – inhibitors of human COUP-TFII (NR2F2) | P24468 | HEK293T NGFI-A luciferase reporter, luminescence | inhibition, % at 8.6 µM | hit rate 0.7% among 370,000 | AID 686940;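 active = inhibition above a per-plate cutoff, mean inhibition of test wells between control levels plus 3 SD, cut at about 38% in these data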;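 note: cells cotransfected with COUP-TFII expression vector driving the NGFI-A reporter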
NR2E3 ag confirm – confirmation of human NR2E3 agonists. shares compounds with NR2E3 ag-2. CHO-S mammalian two-hybrid NR2E3-NCOR, luciferase luminescence. inhibition, % at 3.98 µM. hit rate 51% among 2,300;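 active = average inhibition above a cutoff equal to the mean inhibition of all tested compounds plus one SD, cut at about 70% in these data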
VP16 counter – reduces GAL4-VP16 reporter signal in NR2E3 counterscreen | shares compounds with NR2E3 ag-2 | CHO-S GAL4-VP16 luciferase reporter, luminescence | inhibition, % at 3.98 µM | hit rate 29% among 2,300;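 active = mean inhibition above a cutoff equal to the average over all tested compounds plus one standard deviation, cut at about 70% in these data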;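 note: luciferase from a UAS reporter driven by GAL4-VP16 transactivation; higher means less reporter light so more repression of VP16 activity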
Hits are given with their value; n = inactive; x = no result shown. An excerpt weighted towards active compounds, which were near 2.2% of everything screened.

SMILES	NR2E3 ag-1	GalR3 antag	NR2E3 ag-2	SMARCA2 activ	COUP-TFII inh	NR2E3 ag confirm	VP16 counter
O=C1NC(=O)C(c2ccc(F)cc2)N1 (centres undefined)	n	n	106.7	n	n	n	n
CSc1nc(-c2cccs2)c(C#N)c(=O)[nH]1	n	n	n	n	n	x	x
COc1ccc(CCN(C)c2ccc(S(=O)(=O)N3CCCC3)cc2[N+](=O)[O-])cc1OC	n	n	n	n	n	x	x
COC(=O)[C@]12C[C@H](CC(=O)NCC3CCCCC3)C(=O)N(Cc3ccco3)C1=C[C@H](COCc1ccccc1)O[C@@H]2C	x	x	x	n	n	x	x
Cc1ccc(NS(=O)(=O)c2ccc(NC(=O)C3CC3)cc2)c(C)c1	n	n	n	n	n	n	n
OCC1(Cc2ccccc2)CCN(Cc2cnc(-c3cccc4ccccc34)nc2)CC1	n	n	n	n	n	x	x
COc1ccc(NC(=O)/C(Cl)=C(/Cl)S(=O)Cc2ccc(Cl)cc2)cn1 (centres undefined)	x	35	87	n	66	99	n
CC(=O)N1C[C@@H](CO)[C@@H]2C[C@H]1c1ccccc1N2C	x	n	x	n	n	x	x
Cn1c(SCc2cccc([N+](=O)[O-])c2)nc2ccccc2c1=O	n	n	n	n	n	83	n
Cc1cc(C(=O)CSc2nnc(N)s2)c(C)n1Cc1cccs1	n	n	n	n	n	x	x
Cc1ccc(CNc2nc(C)nc3sc4c(c23)CCC4)cc1	n	n	n	n	n	n	n
O=c1/c(=C\c2cccn2-c2ccccc2)sc2nc3ccccc3n12	x	n	n	n	n	x	x
CCn1c(SCC(=O)c2ccc(-c3ccccc3)cc2)nnc1-c1ccccc1OC	x	x	x	n	n	x	x
OC(c1cccc(OCc2ccccc2)c1)c1nnc(-c2ccccc2)o1 (centres undefined)	n	n	87	n	n	92	76
O=c1c(Cl)c(N2CCN(c3ccc(F)cc3)CC2)cnn1C12CC3CC(CC(C3)C1)C2	n	n	n	n	n	71	n
CCN(c1ccccc1)S(=O)(=O)c1ccc(C(=O)Nc2nnc(COC)o2)cc1	n	n	n	n	n	x	x
COc1ccc(CN2CC(C(=O)NCCC3=CCCCC3)CC2=O)cc1 (centres undefined)	n	n	n	n	n	x	x
O=C(NNc1ccc([N+](=O)[O-])cc1)c1ccccc1Cl	n	n	n	n	n	x	x
COc1ccc(-c2csc(NC(C)=O)n2)cc1OC	n	n	n	n	n	x	x
CC(C)(C)N1Cc2nnn(Cc3ccccc3)c2-c2cc(N3CCCC3)ccc2S1(=O)=O	x	x	x	n	n	x	x
N#C/C(=N\Nc1cccc(C(F)(F)F)c1)C(=O)c1ccsc1	n	n	80	n	n	98	n
CCSc1nc2ccc(OC)cc2cc1C#N	n	n	n	n	n	x	x
N#CCc1ccc(NS(=O)(=O)c2ccc(C3CCCCC3)cc2)cc1	n	n	76.1	n	n	92.3	72.2
NC(=S)N=Nc1c(O)[nH]c2ccccc12	n	n	n	n	n	x	x
CCC1(OC(=O)CN(C)C)C(=O)OCc2c1cc1n(c2=O)Cc2cc3c(N)cccc3nc2-1 (centres undefined)	x	x	n	x	x	83.8	n
SMILES	NR2E3 ag-1	GalR3 antag	NR2E3 ag-2	SMARCA2 activ	COUP-TFII inh	NR2E3 ag confirm	VP16 counter
CCCC1CCC2(CCCN2CCOC(=S)Nc2ccccc2)CC1 (centres undefined)	x	x	x	x	n	x	x
O=C(c1ccc(Br)cn1)N1CCC(Oc2cccnc2)CC1	x	x	x	n	n	x	x
CC(=O)Nc1ccc(Sc2ccc([N+](=O)[O-])o2)cc1	x	n	72	n	n	93	n
COc1cccc(OCc2cc(C(=O)N(Cc3nccn3C)C(C)C)no2)c1	n	n	n	n	n	x	x
Cc1cccc(C(=O)Nc2c(-c3ccc(C(F)(F)F)cc3)nc3ncccn23)c1	x	x	x	n	n	x	x
O=C(NCCc1ccccc1)C1CCN(C(=O)c2ccc(F)cc2)CC1	n	n	n	n	n	x	x
CCCCN(CCCC)c1ccc(C(=O)c2ccccc2C(=O)O)c(O)c1	n	n	n	n	n	n	n
O=C(c1ccccc1[N+](=O)[O-])N1CCCC(C(=O)N2CCCCCC2)C1 (centres undefined)	n	n	n	n	n	x	x
Cc1nc2ccc(NS(=O)(=O)c3ccc(C)c(C)c3)cc2s1	n	n	81	n	n	96	80
CC(=O)N1CC(C)Sc2ccc(S(=O)(=O)NCc3ccc(Cl)cc3)cc21 (centres undefined)	n	n	n	n	n	n	n
CCCC(=O)Nc1ccc2c(c1)C(=O)N(C)[C@H]1CC[C@@H](CC(=O)OC)O[C@@H]1CO2	x	x	x	n	n	x	x
COC(=O)C1CN(C2CCCC2)CCS(=O)(=O)N1Cc1ccccc1 (centres undefined)	x	x	x	n	n	x	x
CN(CC(=O)Nc1cccc(F)c1)C(=O)c1ccc(N2CCCCC2)c([N+](=O)[O-])c1	n	n	n	n	n	n	n
COC(=O)C1CN(Cc2cn(Cc3ccc(C)cc3)nn2)CCS(=O)(=O)N1Cc1ccc(OC)cc1 (centres undefined)	x	x	x	n	n	x	x
Cn1cccc1CC(=O)NN=C/C=C\c1ccco1	x	x	x	n	n	x	x
C[C@@H]1CCCN1c1cccc2c1S(=O)(=O)N1CC[C@H](C1)O2	x	x	x	n	n	x	x
CC(C)CC(=O)NC(=S)Nc1ccc(N2CCN(C(=O)c3cccs3)CC2)cc1	n	n	n	n	n	85	n
COc1ccccc1NC(=O)CSc1nnnn1-c1ccccc1OC	n	n	n	n	n	x	x
ON=C1c2ccccc2-c2ccc(Br)cc21	x	n	n	n	n	x	x
Cc1ccc(NC(=O)c2cccc(F)c2)cc1S(=O)(=O)N1CCCCCC1	n	n	n	n	n	x	x
CCc1ccccc1NC(=O)COC(=O)c1c(C)nsc1NC	n	n	n	n	n	x	x
CCCCNC(=O)C[C@@H]1C(=O)N(Cc2ccc(OC)cc2)/C2=C/CCCCC[C@@]21C(=O)OCC	x	x	x	n	n	x	x
COc1cccc(C=NNC(=O)CSc2nc3ccccc3[nH]2)c1O	x	x	x	n	n	x	x
O=C1c2cc([N+](=O)[O-])ccc2-c2cc(Br)c(N=C(NO)C(F)(F)F)cc21	x	n	100.8	n	n	97.3	n
COc1ccc(/C=N/NC(=S)N[C@H]2CC3CCC2C3)cc1 (some centres undefined)	n	n	n	n	n	x	x
COc1ccc(C#CCN(Cc2ccc(OC)cc2OC)C(N)=NC(=O)CCc2ccccc2)cc1	x	x	x	n	n	x	x
COc1ccc(S(=O)(=O)N(CCc2ccccc2)CC(=O)N/N=C/c2ccc3c(c2)OCO3)cc1	n	n	n	n	n	x	x
